Data from ChEMBL document CHEMBL4152245, “Design, synthesis and biological evaluation of benzo[cd]indol-2(1H)-ones derivatives as BRD4 inhibitors” (Eur J Med Chem, 2018).
Calls of active or inactive are those of the source. The rule behind the calls is not given here.

Tests used:
MV4-11 [1] = assay: Cell cycle arrest in human MV4-11 cells assessed as accumulation at S-phase at 20 uM after 24 hrs by propidium iodide staining based flow cytometry (reference value: 28.91 to 29.71%); assay type: functional
MV4-11 [2] = assay: Cell cycle arrest in human MV4-11 cells assessed as accumulation at G1-phase at 20 uM after 24 hrs by propidium iodide staining based flow cytometry (reference value: 61.39 to 63.23%); assay type: functional
MV4-11 [3] = assay: Cell cycle arrest in human MV4-11 cells assessed as accumulation at G2-phase at 5 uM after 24 hrs by propidium iodide staining based flow cytometry (reference value: 7.76 to 8.93%); assay type: functional
MV4-11 [4] = assay: Cell cycle arrest in human MV4-11 cells assessed as accumulation at G2-phase at 20 uM after 24 hrs by propidium iodide staining based flow cytometry (reference value: 7.76 to 8.93%); assay type: functional
[5] = molecular target: T1, Bromodomain-containing protein 4 (Homo sapiens, UniProt O60885); assay: Inhibition of BRD4 in human MV4-11 cells assessed as downregulation of c-MYC protein expression after 6 hrs by Western blot analysis; assay type: cell-based
Procedure, shortened: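 MV4-11 cells at 5×10⁵/mL treated 6 h with various compound concentrations or DMSO. Immunoblotted with anti-c-Myc (1:1000, 4 °C overnight), then anti-rabbit secondary (1:10000, 1 h, room temperature).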

MV4-11 [6] = assay: Cell cycle arrest in human MV4-11 cells assessed as accumulation at G2-phase at 10 uM after 24 hrs by propidium iodide staining based flow cytometry (reference value: 7.76 to 8.93%); assay type: functional
MV4-11 [7] = assay: Cell cycle arrest in human MV4-11 cells assessed as accumulation at S-phase at 10 uM after 24 hrs by propidium iodide staining based flow cytometry (reference value: 28.91 to 29.71%); assay type: functional
[8] = molecular target: T1, Bromodomain-containing protein 4; assay: (§1) Inhibition of His-tagged BRD4 bromodomain-1 (unknown origin) expressed in Escherichia coli BL21(DE3) at 5 uM using SGRGK(Ac)-GG-K(Ac)-GLG-K(Ac)-GGA-K(Ac)-RHRKVGG-K-Biotin as substrate preincubated for 15 mins followed by substrate addition measured after 10 mins by Alphascreen assay relative to control
Procedure, shortened: (§2)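 His-tagged BRD4_BD1 purified by Ni-NTA, anion exchange and gel filtration, tag retained. Assay buffer: 20 mM HEPES pH 7.4, 0.1% BSA, 0.01% Triton X-100, 1 mM DTT. Protein preincubated with compound 15 min at room temperature, biotinylated tetra-acetyl peptide added for 10 min, then streptavidin donor and nickel chelate acceptor beads for 60 min. Compounds screened at 20 and 5 µM; IC50 from three independent experiments.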

MV4-11 [9] = assay: Cell cycle arrest in human MV4-11 cells assessed as accumulation at G1-phase after 24 hrs by propidium iodide staining based flow cytometry; assay type: functional
A549 = assay: Antiproliferative activity against human A549 cells after 72 hrs by CellTiter-Glo luminescent assay; assay type: functional, cell-based
Procedure, shortened: (§3)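 HUV-EC-C, MRC5, RPTEC, A549, MDA-MB-231 and 22Rv1 cells seeded at 3×10⁴/mL and exposed to serially diluted compounds or DMSO. Viability read by CellTiter-Glo luminescence. Each dilution point run in triplicate, averaged, and fitted.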

MRC5 = assay: Antiproliferative activity against human MRC5 cells after 72 hrs by CellTiter-Glo luminescent assay; assay type: cell-based; conditions: mrc5, 72 h; procedure, shortened: as §3
RPTEC = assay: Antiproliferative activity against human RPTEC cells after 72 hrs by CellTiter-Glo luminescent assay; assay type: cell-based; procedure, shortened: as §3
[10] = molecular target: T1, Bromodomain-containing protein 4; assay: Inhibition of His-tagged BRD4 bromodomain-1 (unknown origin) expressed in Escherichia coli BL21(DE3) using SGRGK(Ac)-GG-K(Ac)-GLG-K(Ac)-GGA-K(Ac)-RHRKVGG-K-Biotin as substrate preincubated for 15 mins followed by substrate addition measured after 10 mins by Alphascreen assay; procedure, shortened: as §2
[11] = molecular target: T1, Bromodomain-containing protein 4; assay: Binding affinity to His-tagged BRD4 bromodomain-1 (unknown origin) expressed in Escherichia coli BL21(DE3) assessed as change in melting temperature at 100 uM by SYPRO orange dye based thermal shift assay
Procedure, shortened: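 Buffer of 20 mM HEPES pH 7.4, 100 mM NaCl and 1 mM DTT, with 5× SYPRO Orange and 5 µM BRD4_BD1. Compound at 100 µM or 0.5% DMSO, DMSO matched across wells. Heated at 2.5 °C/min from 25 to 95 °C. Tm compared with the DMSO control.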

MV4-11 [12] = assay: Cell cycle arrest in human MV4-11 cells assessed as accumulation at G1-phase at 5 uM after 24 hrs by propidium iodide staining based flow cytometry (reference value: 61.39 to 63.23%); assay type: functional
[13] = molecular target: T1, Bromodomain-containing protein 4; assay: as §1, with “at 20” for “at 5”; procedure, shortened: as §2
[14] = molecular target: T1, Bromodomain-containing protein 4; assay: Inhibition of BRD4 in human MV4-11 cells assessed as downregulation of CDK6 mRNA expression after 6 hrs by RT-PCR analysis; assay type: cell-based
Procedure, shortened: (§4)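 MV4-11 cells at 5×10⁵/mL treated 6 h with various compound concentrations or DMSO. c-Myc, Bcl-2 and CDK6 transcripts quantified by qRT-PCR, normalized to B2M by the ΔΔCt method.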

MDA-MB-231 = assay: Antiproliferative activity against human MDA-MB-231 cells after 72 hrs by CellTiter-Glo luminescent assay; assay type: functional, cell-based; procedure, shortened: as §3
CWR22R = assay: Antiproliferative activity against human 22Rv1 cells after 72 hrs by CellTiter-Glo luminescent assay; assay type: functional, cell-based; procedure, shortened: as §3
HUVEC = assay: Antiproliferative activity against HUVEC after 72 hrs by CellTiter-Glo luminescent assay; assay type: cell-based; conditions: human; procedure, shortened: as §3
MV4-11 [15] = assay: Cell cycle arrest in human MV4-11 cells assessed as accumulation at S-phase at 5 uM after 24 hrs by propidium iodide staining based flow cytometry (reference value: 28.91 to 29.71%); assay type: functional
MV4-11 [16] = assay: Antiproliferative activity against human MV4-11 cells after 72 hrs by CellTiter-Glo luminescent assay; assay type: functional, cell-based; conditions: MV4-11, 72 h
Procedure, shortened: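 MV4-11 cells in RPMI 1640 with 10% FBS and 1% penicillin/streptomycin, seeded at 1×10⁵/mL. Compounds or DMSO added about 1 h later, then incubated 72 h. Viability read by CellTiter-Glo luminescence. Each dilution point run in triplicate, averaged, and fitted for IC50.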

[17] = molecular target: T1, Bromodomain-containing protein 4; assay: Inhibition of BRD4 in human MV4-11 cells assessed as downregulation of c-MYC mRNA expression after 6 hrs by RT-PCR analysis; assay type: cell-based; procedure, shortened: as §4
MV4-11 [18] = assay: Cell cycle arrest in human MV4-11 cells assessed as accumulation at G1-phase at 10 uM after 24 hrs by propidium iodide staining based flow cytometry (reference value: 61.39 to 63.23%); assay type: functional
[19] = molecular target: T1, Bromodomain-containing protein 4; assay: Inhibition of BRD4 in human MV4-11 cells assessed as downregulation of Bcl2 mRNA expression after 6 hrs by RT-PCR analysis; assay type: cell-based; procedure, shortened: as §4

inhibition [5]: Dose-dependent effect
inhibition [8]: 59%
IC50 [10]: 6.83 µM
ΔTm [11]: 3.4 °C
inhibition [13]: 99%
inhibition [14]: Dose-dependent effect
IC50 (MV4-11 [16]): 11.7 µM
inhibition [17]: Dose-dependent effect
inhibition [19]: Dose-dependent effect
Compound: CCN1C(=O)c2cccc3c(S(=O)(=O)N4CCCC4)ccc1c23
Activity (MV4-11 [1]): 9.88%
Activity (MV4-11 [2]): 87.22%
Activity (MV4-11 [3]): 5.47%
Activity (MV4-11 [4]): 2.9%
Activity (MV4-11 [6]): 4%
Activity (MV4-11 [7]): 15.95%
Activity (MV4-11 [9]): Dose-dependent effect
Activity (A549): Active
Activity (MRC5): Non-Toxic
Activity (RPTEC): Non-Toxic
Activity (MV4-11 [12]): 73%
Activity (MDA-MB-231): Active
Activity (CWR22R): Active
Activity (HUVEC): Non-Toxic
Activity (MV4-11 [15]): 21.52%
Activity (MV4-11 [18]): 80.04%
